We go through one compound from ChEMBL document CHEMBL4613273, “Discovery of Aryl Formyl Piperidine Derivatives as Potent, Reversible, and Selective Monoacylglycerol Lipase Inhibitors” (J Med Chem, 2020).

Active and inactive are the calls of the source. No cut-off for these calls is given here. Some results are limits rather than exact numbers.

Data set [1] is filed under the species Homo sapiens. The data set can be described thus: Selectivity index, ratio of IC50 for inhibition of human recombinant FAAH to IC50 for inhibition of human recombinant MAGL.
The subject of data set [2] is Mus musculus. The data set can be described thus: Antidepressant activity in ICR mouse model of reserpine-induced depression assessed as reduction in awakening at 4 to 16 mg/kg, sc for 6 days followed by reserpine injection 2 hrs after last compound dose and measured after 2 hrs. It is filed as functional, organism-based. An outline of the steps:
(§1)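 In mice, depression was induced with reserpine 4 mg/kg, and the compound was given s.c. at 4, 8 or 16 mg/kg. Controls received phosphate buffer alone. Awakening, finger contact, fear, head touch, autonomous movement, straight and eyelid closure were scored. Data are mean ± SD of 3 independent experiments.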

The nature of data set [3]: Bioavailability (0 to t) in Sprague-Dawley rat plasma at 10 mg/kg, ig measured over 1 to 300 mins post dose by LC-MS/MS analysis. It is filed as ADME, organism-based. The conditions noted are these: po.
The nature of data set [4]: Stability in rat liver microsomes assessed as parent compound remaining level at 100 uM pre-incubated for 5 mins before NADPH addition and measured after 60 mins by UPLC-MS/MS analysis. Format: ADME, Microsome. The conditions noted are these: read-out: Stability. An outline of the steps: (§2)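 Liver microsomes from human, mouse and rat were incubated with the compound. Remaining parent compound was followed at several time points up to 60 min and expressed as percent remaining.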
A general note: Liver microsomes are vesicles of endoplasmic reticulum, rich in cytochrome P450 enzymes.

Data set [5] in a line: Stability in mouse liver microsomes assessed as parent compound remaining level at 100 uM pre-incubated for 5 mins before NADPH addition and measured after 60 mins by UPLC-MS/MS analysis. Format: ADME, Microsome. Conditions: read-out: Stability. An outline of the steps: as §2
Data set [6] deals with T1, Fatty-acid amide hydrolase 1 (Homo sapiens, UniProt O00519).
T1 sequence (O00519 whole entry): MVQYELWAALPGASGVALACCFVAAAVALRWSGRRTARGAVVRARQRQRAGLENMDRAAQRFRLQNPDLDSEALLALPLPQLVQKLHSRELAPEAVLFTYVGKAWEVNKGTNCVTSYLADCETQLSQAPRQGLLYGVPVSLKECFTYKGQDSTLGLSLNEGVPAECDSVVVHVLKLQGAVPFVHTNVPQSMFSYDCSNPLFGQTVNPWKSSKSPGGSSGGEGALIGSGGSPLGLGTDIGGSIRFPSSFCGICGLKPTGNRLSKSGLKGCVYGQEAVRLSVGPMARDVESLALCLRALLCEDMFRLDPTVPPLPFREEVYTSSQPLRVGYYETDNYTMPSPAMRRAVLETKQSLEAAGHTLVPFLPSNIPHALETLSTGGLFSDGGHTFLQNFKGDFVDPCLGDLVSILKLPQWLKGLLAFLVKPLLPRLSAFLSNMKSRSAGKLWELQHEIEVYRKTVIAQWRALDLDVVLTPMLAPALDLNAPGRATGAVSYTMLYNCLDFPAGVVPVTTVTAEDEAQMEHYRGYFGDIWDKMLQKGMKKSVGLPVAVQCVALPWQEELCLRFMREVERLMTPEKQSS
Put plainly: Inhibition of human recombinant FAAH pre-incubated for 5 mins before substrate addition and further incubated for 30 mins by fluorescence assay.

For data set [7], the system named is Mus musculus. Put plainly: Antidepressant activity in ICR mouse model of reserpine-induced depression assessed as reduction in head touch at 4 to 16 mg/kg, sc for 6 days followed by reserpine injection 2 hrs after last compound dose and measured after 2 hrs. It is filed as functional, organism-based. An outline of the steps:
as §1

In data set [8] the target is T2, Monoglyceride lipase (Homo sapiens, UniProt Q99685).
T2 sequence (Q99685 whole entry): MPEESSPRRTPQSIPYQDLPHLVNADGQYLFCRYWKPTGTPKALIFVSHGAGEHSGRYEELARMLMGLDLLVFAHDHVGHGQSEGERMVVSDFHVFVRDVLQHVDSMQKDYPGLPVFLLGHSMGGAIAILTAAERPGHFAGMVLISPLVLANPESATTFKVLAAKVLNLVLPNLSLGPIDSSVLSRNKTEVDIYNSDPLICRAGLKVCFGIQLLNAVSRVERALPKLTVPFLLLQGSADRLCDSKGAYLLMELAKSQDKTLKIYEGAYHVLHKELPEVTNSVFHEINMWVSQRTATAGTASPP
The data set can be described thus: Inhibition of human recombinant MAGL pre-incubated for 5 mins before MAGL substrate addition and further incubated for 10 mins.

In data set [9] the target is Cannabinoid receptor 2 (Homo sapiens, UniProt P34972). Put plainly: Inhibition of CB2 receptor (unknown origin) expressed in Flpin-CHO cells at 10 uM incubated for 10 mins by Eu-cAMP tracer based cAMP accumulation assay relative to control. On the technique in general: cAMP levels reflect the balance of adenylyl cyclase and phosphodiesterase activity.
Cannabinoid receptor 2, sequence (P34972 whole entry): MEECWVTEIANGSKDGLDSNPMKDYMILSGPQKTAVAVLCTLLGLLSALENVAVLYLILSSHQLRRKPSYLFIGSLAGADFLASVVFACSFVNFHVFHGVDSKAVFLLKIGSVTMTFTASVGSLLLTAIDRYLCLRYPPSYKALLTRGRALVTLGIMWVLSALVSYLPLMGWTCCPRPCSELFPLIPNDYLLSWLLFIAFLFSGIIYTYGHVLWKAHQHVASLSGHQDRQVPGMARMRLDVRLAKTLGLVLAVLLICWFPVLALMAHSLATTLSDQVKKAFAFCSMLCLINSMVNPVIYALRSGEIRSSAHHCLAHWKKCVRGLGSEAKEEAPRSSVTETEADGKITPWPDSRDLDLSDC
Data set [10] concerns the target T3, Monoglyceride lipase (Homo sapiens) (UniProt Q99685).
T3 sequence (whole entry): T2 sequence (Q99685 whole entry)
Put plainly: Reversible inhibition of human recombinant MAGL at 1 uM pre-incubated for 5 mins before MAGL substrate 4-NPA addition followed by 10 fold dilution and measured after 10 mins. An outline of the steps:
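Human MAGL was preincubated with 1 μM inhibitor and then diluted 10-fold to a final 0.1 μM. Percent inhibition after dilution was compared with direct 1 μM and 0.1 μM samples to judge reversibility.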

The nature of data set [11]: Tmax in Sprague-Dawley rat plasma at 10 mg/kg, ig measured over 1 to 300 mins post dose by LC-MS/MS analysis. It is filed as ADME, organism-based. The conditions noted are these: po.
Data set [12] deals with Mus musculus. Put plainly: Antidepressant activity in ICR mouse model of reserpine-induced depression assessed as reduction in fear at 4 to 16 mg/kg, sc for 6 days followed by reserpine injection 2 hrs after last compound dose and measured after 2 hrs. It is filed as functional, organism-based. An outline of the steps:
as §1

Data set [13] can be described thus: Half life in Sprague-Dawley rat plasma at 10 mg/kg, iv measured over 1 to 300 mins post dose by LC-MS/MS analysis. Format: ADME, organism-based.
The nature of data set [14]: Bioavailability (0 to infinity) in Sprague-Dawley rat plasma at 10 mg/kg, ig measured over 1 to 300 mins post dose by LC-MS/MS analysis.
The test system of data set [15] is Mus musculus. The data set can be described thus: Antidepressant activity in ICR mouse model of reserpine-induced depression assessed as immobility time at 5 mg/kg, ig by tail suspension test (reference value: 132.38 +/- 44.51 secs). It is filed as functional.
Data set [16] in a line: Cmax in Sprague-Dawley rat plasma at 10 mg/kg, iv measured over 1 to 300 mins post dose by LC-MS/MS analysis. It is filed as ADME, organism-based. Also noted: dose 10 mg/kg, route intravenous.
The nature of data set [17]: Half life in Sprague-Dawley rat plasma at 10 mg/kg, ig measured over 1 to 300 mins post dose by LC-MS/MS analysis. Format: ADME, organism-based. The conditions noted are these: po.
The test system of data set [18] is Mus musculus. Put plainly: Antidepressant activity in ICR mouse model of reserpine-induced depression assessed as reduction in finger contact at 4 to 16 mg/kg, sc for 6 days followed by reserpine injection 2 hrs after last compound dose and measured after 2 hrs. Format: functional, organism-based. An outline of the steps: as §1
The target in data set [19] is T4, Fatty-acid amide hydrolase 1 (Homo sapiens) (UniProt O00519).
T4 sequence (whole entry): T1 sequence (O00519 whole entry)
Put plainly: Inhibition of human recombinant FAAH at 100 uM pre-incubated for 5 mins before substrate addition and further incubated for 30 mins by fluorescence assay relative to control.

Data set [20] is described as follows: Growth inhibition of mouse L929 cells at 20 uM incubated for 24 to 72 hrs relative to control. Format: cell-based. The conditions noted are these: read-out: GI. An outline of the steps:
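Mouse fibroblast L929 cells were exposed to the compound, including 20 μM, for 24, 48 and 72 h. Growth inhibition was read against control, from 3 independent experiments.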

The nature of data set [21]: AUC (0 to infinity) in Sprague-Dawley rat plasma at 10 mg/kg, ig measured over 1 to 300 mins post dose by LC-MS/MS analysis. Format: ADME, organism-based. Also noted: dose 10 mg/kg, route […], time infinity. Conditions: in vivo, po.

As to `O=C(Nc1cccc(Cl)c1)C1CCN(C(=O)c2ccc3ccccc3c2)CC1`, the Ratio IC50 in [1] came out at 6780. In addition, the outcome in data set [2], in data set [7], in data set [12] and in [18] was Active. Also, the bioavailability (in general, dose-corrected exposure relative to a reference, in per cent) in data set [3] is 12.2%; in [14], 21.6%. The remaining at 1 h, 100 µM in [4] was 17.3%; in data set [5], 57.9%. The values for the IC50 in data set [6] and in data set [8] were greater than 100000 nM and 14.7 nM, respectively. The inhibition in data set [9] was determined as 20.4%; in [19] it was 41.3%. Besides, the inhibition result in data set [10] is “Active”. The Tmax (as a rule, the time at which the peak concentration occurs) in data set [11] was 0.567 h. For the same compound, the half-life – broadly, how long it takes for the measured level to halve – in [13] was 1.1 h; in [17], 4.96 h. Moreover, the Time in data set [15] came to 89.87 s. The peak level in data set [16] (Cmax) was 5480 ng/mL. Further, the inhibition at 20 µM in data set [20] was 8.6%. In addition, the AUC (as a rule, the area under the concentration-time curve, a measure of exposure) in [21] was 17791.86 µg·min/L.
